# Source: PubChem BioAssay (several laboratories)
# This is a sample that favours compounds with a hit; in the whole collection about 3.3% have one here.
# ABCB6 inh MLPCN = ABCB6 transporter inhibitors, primary screen, K562-ABCB6 cells, flow cytometry, MLPCN library; ATP-binding cassette sub-family B member 6 (Homo sapiens), Q9NP58; AID 602162, 2011; 0.19% of 360,000 active; fluorescence ratio to DMSO, % at 10 µM; K562-ABCB6 porphyrin accumulation, 1 h; active compounds read low;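 active means fluorescence ratio to DMSO below 75%, the collection mean minus 3 SD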;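 further: signal is porphyrin accumulated inside mitochondria; lower ratio means ABCB6 inhibition with less porphyrin fluorescence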
# Target sequence (Q9NP58 whole entry, looked up): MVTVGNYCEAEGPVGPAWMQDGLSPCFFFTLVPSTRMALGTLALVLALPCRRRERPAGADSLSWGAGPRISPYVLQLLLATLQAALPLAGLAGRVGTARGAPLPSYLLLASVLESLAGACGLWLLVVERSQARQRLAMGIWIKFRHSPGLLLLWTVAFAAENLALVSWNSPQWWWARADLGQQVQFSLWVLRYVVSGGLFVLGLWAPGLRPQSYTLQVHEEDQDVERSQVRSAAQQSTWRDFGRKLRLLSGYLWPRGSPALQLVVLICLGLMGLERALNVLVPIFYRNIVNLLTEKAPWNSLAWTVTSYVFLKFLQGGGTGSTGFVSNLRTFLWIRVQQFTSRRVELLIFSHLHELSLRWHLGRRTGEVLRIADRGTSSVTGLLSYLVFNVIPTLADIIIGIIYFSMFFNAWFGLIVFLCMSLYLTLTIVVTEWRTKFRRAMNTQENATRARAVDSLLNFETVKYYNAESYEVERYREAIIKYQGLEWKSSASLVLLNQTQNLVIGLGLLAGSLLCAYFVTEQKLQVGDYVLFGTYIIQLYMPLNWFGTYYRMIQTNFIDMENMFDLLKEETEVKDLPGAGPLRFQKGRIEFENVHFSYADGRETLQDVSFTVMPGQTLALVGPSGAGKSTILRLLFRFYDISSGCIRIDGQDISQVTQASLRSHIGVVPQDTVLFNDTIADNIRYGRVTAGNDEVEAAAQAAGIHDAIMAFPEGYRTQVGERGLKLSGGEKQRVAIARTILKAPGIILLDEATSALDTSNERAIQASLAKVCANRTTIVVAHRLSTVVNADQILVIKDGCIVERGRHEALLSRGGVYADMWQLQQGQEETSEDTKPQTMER
# STAT3 activator = IL-6 driven STAT3 reporter potentiators, primary screen, U3A cells, luciferase, luminescence, MLSCN library | IL-6 STAT3-luciferase reporter; 100% = signal with IL-6 EC80 alone | activation (% of control), % at 5.6 µM | 0.91% of 190,000 active;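 active means activation above the screen-wide mean of compound activation plus 3 SD, cut at about 130% in these data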
#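 Test system: STAT3-luciferase reporter U3A cells; Detection: reporter luminescence signal; Times: 1 h compound pre-exposure, 6 h IL-6 stimulation, 37 °C; Benchmarks: IL-6-only high control; Also added: IL-6 stimulus at 33 ng/mL final.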
# AHR act = AHR activators, primary screen, cell-based, luminescence, luciferase reporter, human. Aryl hydrocarbon receptor (Homo sapiens), P35869. AHR-responsive luciferase reporter cells. activation, % at 5 µM. 2.5% of 320,000 active; in the data active means activation above about 47%
# FXN GAA850 act = FXN promoter activators, primary screen, cell-based, luciferase luminescence, HEK293 lucGAA850 | HEK293 lucGAA850 FXN promoter luciferase reporter, 24 h; percent of 10 µM SAHA response | activation, % at 6 µM | 0.56% of 360,000 active | AID 540364, 2011;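 active means activation above the average of all compounds screened plus 3 SD, cutoff fixed separately per campaign, cut at about 7.5% in these data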
# Numbers stand for hits; 0 = inactive; - = not tested or not shown.
SMILES,ABCB6 inh MLPCN,STAT3 activator,AHR act,FXN GAA850 act
c1ccc2c(c1)OCCOCCOCCOCCOCCOc1ccccc1OCCOCCOCCO2,0,0,0,0
COc1ccc(Nc2nc(-c3c[nH]c4ccccc34)cs2)cc1,0,0,75.9,0
Cc1nc(-c2cccnc2)sc1C(=O)Nc1cccc(C(F)(F)F)c1,0,0,0,0
COc1ccc2c(c1OC)C(=O)N(c1ccc(C)c(C)c1)C2=O,0,0,0,0
Cc1ccc(C2=NN3C(C2)c2ccccc2OC32C(=O)Nc3ccccc32)cc1 (stereo not given),0,0,47,0
Cc1cc(O)c(-c2cc(C(=O)NCc3ccc4c(c3)OCO4)[nH]n2)cc1C,59,0,0,0
C[n+]1ccccc1/C=C/c1cc(Br)ccc1O,0,-,59.9,0
c1csc(CNc2ccn3nc(-c4ccc(OCCN5CCOCC5)cc4)cc3n2)c1,0,-,-,0
COc1ccc(-c2oc3cccnc3c2/C=C/c2ccc(OC)c(OC)c2)cc1,0,-,47,0
COc1ccc(C)c2sc(=NC(=O)c3ccc(C(C)=O)cc3)n(C)c12,0,-,0,0
Oc1c(/C=N/Nc2cccc3cccnc23)ccc2ccccc12,0,0,48.4,0
O=C(c1ccco1)[C@@H]1[C@@H]2C(=O)N(c3ccc(F)cc3)C(=O)[C@@H]2C2c3ccccc3C=CN21 (stereo not given in full),-,134,0,-
COc1cc(/C=N/NC(=O)/C(=C\c2ccc3c(c2)OCO3)NC(=O)c2ccccc2)ccc1O,0,0,69.0,0
O=C(Nc1ccccc1C(=O)O)c1ccccc1,0,0,0,0
Cc1ccc(Oc2ncccc2/C=N/OCc2ccc(Cl)c(Cl)c2)cc1,0,0,0,0
CC1(C(=O)NS(=O)(=O)c2ccccc2)CCN1C(=O)C1(c2ccccc2)CCCC1 (stereo not given),0,-,-,0
Brc1ccc(-c2nnc3sc(CNCc4ccc5c(c4)OCO5)cn23)cc1,0,0,65,0
CCOC(=O)c1c(N/N=C/c2cccnc2)n[nH]c1C,0,-,51.6,0
O=C(O)CCN1C(=O)c2ccc(NC(=O)CCc3ccccc3)cc2C1=O,0,-,0,0
CCC(C)[C@@H](N)C(=O)N/N=C/c1cccc2nccnc12 (stereo not given in full),-,-,70,-
O=C(Nc1nc2c(F)cc(F)cc2s1)C1CC1,0,-,55.2,0
COc1ccccc1OCCC(=O)OCC(=O)c1c(N)n(C)c(=O)n(C)c1=O,0,0,0,0
CC(NC(=O)c1ccccc1OC(F)F)c1ccc(-n2ccnc2)cc1 (stereo not given),0,-,71,0
Cc1cccc(NC(=O)Nc2nnc([C@@H]3C[C@H](O)[C@@H](CO)O3)s2)c1,0,-,-,0
CN1c2ccccc2SC2C(c3ccccc3)=NOC21 (stereo not given),0,-,-,-
SMILES,ABCB6 inh MLPCN,STAT3 activator,AHR act,FXN GAA850 act
CCN=C1S/C(=C/c2ccc(-c3ccc(Cl)cc3C(=O)O)o2)C(=O)N1CC,71,-,0,0
CCOc1ccc(Cn2c(O)cc(=O)[nH]c2=O)cc1,0,0,0,0
OCCNCCSc1nc(C2CCCCC2)n(-c2ccccc2Cl)n1,0,-,0,0
CCCn1nc(NC(=O)c2ccncc2)c2cc3ccccc3nc21,0,0,69,0
O=C1C(=C(O)c2ccccc2)C(=O)c2ccccc21,0,0,0,0
CC(C)CCNC(=O)c1onc(CSc2ccccc2)c1C(=O)NCCC(C)C,0,-,0,0
CC(=O)c1c(C)[nH]c(C(=O)Nc2cc(F)ccc2C)c1C,0,-,58,0
CCc1nc2ccc(C(=O)NCCc3ccccn3)cn2c1N(C)Cc1ccc(N(C)C)cc1,0,-,-,0
COc1ccc(CCn2c(S)nc3ccccc3c2=O)cc1,0,-,68,0
CCOc1ccccc1C(=O)Nc1cccc2cccnc12,0,-,74.4,0
Cc1cc(C(=O)Cn2cncn2)c(C)n1CCc1ccc(F)cc1,0,0,59.7,0
Cc1cc(SCC(=O)c2ccc3c(c2)OCO3)nc2ccccc12,0,0,64,0
COc1ccccc1-c1cnc(C(O)c2ccccc2)[nH]1 (stereo not given),0,-,-,0
Cc1csc2ncc(C(=O)Nc3cccc(C(F)(F)F)c3)c(=O)n12,0,-,0,0
Cc1nc(NCCc2cnc[nH]2)c2oc3ccccc3c2n1,0,0,52.9,0
CCCn1nc(NC(C)=O)c2cc3cccc(C)c3nc21,0,-,48,0
CCOc1ncccc1C(=O)Nc1ccc(C(=O)Nc2ccc(OC)cc2)cc1,0,-,0,0
COc1ccc(C(=O)N/N=C/c2ccccn2)cc1OC,0,0,0,0
CCn1nc(NC(=O)c2ccco2)c2cc3cc(C)ccc3nc21,0,-,53,0
CCSc1nnc2c(n1)[nH]c1c(C)cccc12,0,0,52.9,0
C/C(=N\Nc1cccc2cccnc12)c1ccccn1,0,0,47.0,0
O=C(NCCc1ccccc1)c1ccccc1C(=O)NCCc1ccccc1,0,-,70,0
Cc1ccc2oc(=O)c3cnn(CC(=O)NCCN(C)C)c3c2c1,0,0,0,0
Cc1cccc(NC(=O)COc2ccc(Br)cc2)n1,0,0,77.6,0
CN1CCN(C2CN(Cc3ccc(F)cc3)S(=O)(=O)C2)CC1 (stereo not given),0,-,-,-
SMILES,ABCB6 inh MLPCN,STAT3 activator,AHR act,FXN GAA850 act
CN1C(=O)C2(Oc3ccccc3C3CC(c4ccccc4)=NN32)c2ccccc21 (stereo not given),0,0,54,0
Cc1nn(C)c(C)c1NS(=O)(=O)c1cccc(Br)c1,0,-,0,0
Cc1cc(C(=O)N/N=C/c2c[nH]c3ccccc23)cs1,0,0,0,0
COc1cc(/C=N/NC(=O)c2ccc(COc3ccccc3Cl)o2)cc(Br)c1O,0,0,0,0
CC(=O)Nc1nc(-c2ccccc2)nc(-c2ccccc2OC(C)=O)n1,0,0,75.5,0
CCC(=O)Nc1nnc(-c2cccs2)s1,0,0,74,0
Cc1ccc(Nc2nc3ccccc3n3cnnc23)cc1Cl,0,-,0,0
COc1ccc(NC(=O)CC2Nc3cccc4cccc(c34)NC2=O)cc1 (stereo not given),0,0,57,0
O=S(=O)(Nn1c(O)c(C=C2N=c3ccccc3=N2)sc1=S)c1ccccc1,0,-,0,0
COc1ccccc1N1CCN(c2cc(=O)n(-c3ccc(Cl)cc3)c(=O)[nH]2)CC1,0,0,0,0
COc1ccc(NC(=O)CSc2nnc(Cn3c(=O)sc4ccccc43)n2C)c(OC)c1,0,0,0,0
Cn1ncc(Cl)c1C(=O)NCc1ccc2c(c1)OCO2,0,-,49,0
COc1ccc(S(=O)(=O)N2CCOCC2)cc1C(=O)Nc1ccc2c(c1)OCO2,0,-,0,0
COc1cccc(C(C(=O)NC2CCCCC2)N(C(=O)c2csnn2)C2CC2)c1 (stereo not given),0,-,0,0
O=C(CN1CCN(c2ccc(F)cc2)CC1)N(C1CCCC1)C1CCS(=O)(=O)C1 (stereo not given),0,-,0,0
CCOC(=O)C1=CC[C@@H](c2ccccc2)N(S(=O)(=O)c2ccc(C)cc2)[C@H]1/C=C/c1ccccc1,0,-,-,-
CCN(c1ccc(OC)cc1)S(=O)(=O)N1CCCC(C(=O)NC(C)c2ccccc2)C1 (stereo not given),0,-,-,0
Nc1ncc(Br)cc1N=Cc1ccccc1,0,0,0,9.9
NC(=O)CSc1nc2ccccc2c(=O)n1CCc1ccccc1,0,-,75,0
Cc1cccc(-c2nc(CN3CCCC(C(=O)NC4CCC(C)CC4)C3)c(C)o2)c1 (stereo not given),0,0,0,0
O=C1c2ccccc2C(=O)N1Nc1ccccc1,0,0,0,0
CCNC(=S)/N=C(\N)Nc1nc(C)c2cc(C)ccc2n1,0,0,77.3,0
